Where “and” joins values, the source holds several entries; their conditions need not be identical. Identical values can stand only once. Like-named read-outs stand apart in the source and are kept apart here.
Columns and labels:
healthy participants = assay: Safety assessments; type: in vivo, human
Method in brief: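 Part 2 healthy participants confined from Day −2 of period 1 to Day 9 of period 4. […] AEs monitored throughout, recording duration, severity, causality and outcome, alongside safety ECGs, laboratory tests, physical examination and vital signs.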

dogs = conditions: single dose of GSK'254 17 mg kg^−1, cited from earlier work
HIV‐1 = conditions: GSK'254 200 mg QD, treatment-naive people living with HIV-1, phase IIa; cited from earlier work
[1] = GSK'254 200 mg QD, healthy participants, previous studies; cited from earlier work
[2] = GSK'254 200 mg QD, treatment-naive people living with HIV-1; cited from earlier work
[3] = tested on: healthy participants and people living with HIV‐1; conditions: short-term administration; cited from earlier work
[4] = part 2, GSK'254 100 mg (N = 40)
[5] = part 2, GSK'254 500 mg (N = 40)

## C=C(C)[C@@H]1CC[C@]2(NCCN3CCS(=O)(=O)CC3)CC[C@]3(C)[C@H](CC[C@@H]4[C@@]5(C)CC=C(C6=CC[C@@](CF)(C(=O)O)CC6)C(C)(C)[C@@H]5CC[C@]43C)[C@@H]12 [GSK'254]
Healthy participants; [4]
  AE: Gastrointestinal disorders: 1 (3) n (%)
  AE: General disorders and administration site conditions: 0 n (%)
  AE: Immune system disorders: 0 n (%)
  AE: Infections and infestations: 0 n (%)
  AE: Maculopapular rash: 1 (3) n (%)
  AE: Medical device site dermatitis: 0 n (%)
  AE: Nausea: 0 n (%)
  AE: Nervous system disorders: 0 n (%)
  AE: Renal and urinary disorders: 0 n (%)
  AE: Reproductive system and breast disorders: 0 n (%)
  AE: Respiratory, thoracic, and mediastinal disorders: 1 (3) n (%)
  AE: Skin and subcutaneous tissue disorders: 3 (8) n (%)
  AE: Vessel puncture site pain: 0 n (%)
  Any AE: 5 (13) n (%)
  Any drug-related AE: 2 n (%) and 2 (5) n (%)
  Drug-related AE: Abdominal pain: 0 n (%)
  Drug-related AE: Acne: 2 (5) n (%)
  Drug-related AE: Diarrhea: 0 n (%)
  Drug-related AE: Fatigue: 0 n (%)
  Drug-related AE: Gastrointestinal disorders: 0 n (%)
  Drug-related AE: General disorders and administration site conditions: 0 n (%)
  Drug-related AE: Maculopapular rash: 0 n (%)
  Drug-related AE: Nausea: 0 n (%)
  Drug-related AE: Pruritus: 1 (3) n (%)
  Drug-related AE: Renal and urinary disorders: 0 n (%)
  Drug-related AE: Skin and subcutaneous tissue disorders: 2 (5) n (%)
  Drug-related AE: Urinary hesitation: 0 n (%)
Healthy participants; [5]
  AE: Abdominal pain: 1 (3) n (%)
  AE: Acne: 0 n (%)
  AE: Diarrhea: 6 n (%) and 6 (15) n (%)
  AE: Gastrointestinal disorders: 7 (18) n (%)
  AE: General disorders and administration site conditions: 3 (8) n (%)
  AE: Immune system disorders: 0 n (%)
  AE: Infections and infestations: 1 (3) n (%)
  AE: Maculopapular rash: 1 (3) n (%)
  AE: Medical device site dermatitis: 2 (5) n (%)
  AE: Nausea: 2 (5) n (%)
  AE: Nervous system disorders: 1 (3) n (%)
  AE: Renal and urinary disorders: 0 n (%)
  AE: Reproductive system and breast disorders: 0 n (%)
  AE: Respiratory, thoracic, and mediastinal disorders: 0 n (%)
  AE: Skin and subcutaneous tissue disorders: 2 (5) n (%)
  AE: Vessel puncture site pain: 0 n (%)
  Any AE: 10 (25) n (%)
  Any drug-related AE: 7 n (%) and 7 (18) n (%)
  Drug-related AE: Abdominal pain: 1 (3) n (%)
  Drug-related AE: Acne: 0 n (%)
  Drug-related AE: Fatigue: 0 n (%)
  Drug-related AE: Gastrointestinal disorders: 6 (15) n (%)
  Drug-related AE: General disorders and administration site conditions: 0 n (%)
  Drug-related AE: Maculopapular rash: 1 (3) n (%)
  Drug-related AE: Nausea: 2 (5) n (%)
  Drug-related AE: Pruritus: 0 n (%)
  Drug-related AE: Renal and urinary disorders: 0 n (%)
  Drug-related AE: Skin and subcutaneous tissue disorders: 1 (3) n (%)
  Drug-related AE: Urinary hesitation: 0 n (%)
dogs; dog
  Maximum concentration: 7960 ng/mL
dogs; dogs, telemetry
  QT interval effects: minimal QT interval effects were observed in one dog
HIV‐1
  Mean reduction from baseline in HIV-1 RNA: 2 log10 copies/mL
[1]
  Geometric mean Cmax: 1040 to 1780 ng/mL
[2]
  Geometric mean Cmax: 1860 ng/mL
[3]
  Tolerability: generally well tolerated

Reference: publication PMC10644204 (Pharmacology Research & Perspectives, 2023)
